According to ChEMBL document CHEMBL1921780, “Novel 3-nitro-1H-1,2,4-triazole-based aliphatic and aromatic amines as anti-chagasic agents” (J Med Chem, 2011):

Tests used:
[1] = tested on: Trypanosoma brucei rhodesiense; assay: Antitrypanosomal activity against blood stream form of Trypanosoma brucei rhodesiense STIB 900 […] after 72 hrs by alamar blue assay; assay type: functional, organism-based; settings: STIB 900, 72 h
[2] = tested on: L6; assay: Cytotoxicity against rat L6 cells after 72 hrs by alamar blue assay; assay type: cell-based; settings: L6, 72 h
In short: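 Run in 96-well plates with a compound dose series. T. cruzi was tested as amastigotes inside infected L6 rat skeletal myoblasts. Uninfected L6 cells were used for cytotoxicity. IC50 was obtained by linear regression from sigmoidal dose–inhibition curves.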

[3] = Selectivity index, ratio of IC50 for rat L6 cells to IC50 for Trypanosoma brucei rhodesiense STIB 900; assay type: toxicity, cell-based; settings: L6 cells versus Trypanosoma brucei rhodesiense STIB 900, read-out: Ratio IC50
In short: (§1)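 Selectivity index is the L6 myoblast IC50 divided by the IC50 for each parasite. L. donovani was tested as axenic amastigotes. Both IC50s came from 96-well dose-response screens fitted by linear regression of sigmoidal curves.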

[4] = Selectivity index, ratio of IC50 for rat L6 cells to IC50 for Trypanosoma cruzi Tulahuen C4; assay type: toxicity, cell-based; settings: L6 cells versus Trypanosoma cruzi Tulahuen C4, read-out: Ratio IC50; in short: as §1
[5] = Selectivity index, ratio of IC50 for rat L6 cells to IC50 for Leishmania donovani MHOM-ET-67/L82; assay type: toxicity, cell-based; settings: L6 cells versus Leishmania donovani MHOM-ET-67/L82, read-out: Ratio IC50; in short: as §1
[6] = tested on: Trypanosoma cruzi; assay: Ratio of benznidazole IC50 to compound IC50 for Trypanosoma cruzi Tulahuen C4 infected in rat L6 cells after 72 hrs by alamar blue assay; assay type: functional
[7] = Dissociation constant, pKa of the compound; assay type: physicochemical
[8] = tested on: Trypanosoma brucei brucei; assay: Antitrypanosomal activity against blood-stream Trypanosoma brucei brucei after 3 days by alamar blue assay; assay type: functional, organism-based; settings: 72 h
In short: (§2)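 Bloodstream-form parasites seeded at 1 × 10^3 per ml in growth medium with a range of nitrotriazole or nifurtimox concentrations, no tetracycline. Incubated 3 days at 37 °C, then Alamar blue added for a further 16 h. IC50 taken from culture cell density.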

[9] = tested on: Trypanosoma brucei brucei; assay: Antitrypanosomal activity against blood-stream Trypanosoma brucei brucei expressing type 1 nitroreductase after 3 days by alamar blue assay in absence of tetracycline; assay type: functional, organism-based; settings: 72 h; in short: as §2
[10] = tested on: Trypanosoma brucei brucei; assay: Antitrypanosomal activity against tetracycline-induced blood-stream Trypanosoma brucei brucei overexpressing type 1 nitroreductase after 3 days by alamar blue assay; assay type: functional, organism-based; settings: 72 h
In short: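 Bloodstream-form parasites carrying inducible TbNTR, with expression induced by tetracycline (1 μg/mL). Seeded at 1 × 10^3 per ml with a range of nitrotriazole or nifurtimox concentrations. Incubated 3 days at 37 °C, then Alamar blue added for 16 h. IC50 taken from cell density.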

[11] = tested on: Trypanosoma brucei brucei; assay: Ratio of IC50 for blood-stream Trypanosoma brucei brucei expressing type 1 nitroreductase in the absence of tetracycline to IC50 for tetracycline-induced blood-stream Trypanosoma brucei brucei overexpressing type 1 nitroreductase; assay type: functional
In short: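 Each culture seeded at 1 × 10^3 per ml, given compound for 3 days at 37 °C, then Alamar blue added for 16 h. IC50 taken from cell density, and the ratio is uninduced over induced.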

[12] = tested on: Leishmania donovani; assay: Antileishmanial activity against Leishmania donovani MHOM-ET-67/L82 axenic amastigotes after 72 hrs by alamar blue assay; settings: MHOM-ET-67/L82, 72 h
[13] = tested on: Trypanosoma cruzi; assay: Antitrypanosomal activity against amastigotes of Trypanosoma cruzi Tulahuen C4 infected in rat L6 cells after 72 hrs by alamar blue assay; settings: Tulahuen C4, L6, 72 h
[14] = tested on: Salmonella typhimurium; assay: Induction of mutagenesis in Salmonella Typhimurium by Ames test; assay type: toxicity, organism-based; settings: salmonella enterica subsp. enterica serovar typhimurium
[15] = tested on: Trypanosoma cruzi; assay: Antitrypanosomal activity against amastigote form of Trypanosoma cruzi Tulahuen C4 infected in rat L6 cells after 72 hrs by alamar blue assay; settings: Tulahuen C4, L6, 72 h

SMILES	IC50 [1] [nM]	IC50 [2] [nM]	selectivity ratio [3]	selectivity ratio [4]	selectivity ratio [5]	Ratio IC50 [6]	pKa [7]	IC50 [8] [nM]	IC50 [9] [nM]	IC50 [10] [nM]	Ratio IC50 [11]	IC50 [12] [nM]	IC50 [13] [nM]	Activity [14]	IC50 [15] [nM]
Cl.O=[N+]([O-])c1nccn1CCCNc1nc(-c2ccccc2)nc2ccccc12	3920	87800	22	45	9	0.7	5.06	7470	7580	950	8	10100	1970	–	–
Cl.O=[N+]([O-])c1ncn(CCCNc2ccnc3cc(Cl)ccc23)n1	309	143000	463	236	3	2.2	7.31	–	–	–	–	45800	607	Non-toxic	–
Cl.O=[N+]([O-])c1ncn(CCCCNc2ccnc3cc(Cl)ccc23)n1	193	137000	708	976	2	9.6	7.31	170	440	100	4	64500	140	–	–
Cl.O=[N+]([O-])c1ncn(CCCNc2nc(-c3ccccc3)nc3ccccc23)n1	1420	97000	68	66	10	0.9	5.06	2630	4480	70	64	9480	1480	Non-toxic	–
Cl.O=[N+]([O-])c1ncn(CCCNCc2cc(C(F)(F)F)cc(C(F)(F)F)c2)n1	7840	138000	18	816	12	8	9.44	7830	11100	760	14	11100	169	Non-toxic	–
Cl.O=[N+]([O-])c1ncn(CCCN(Cc2ccc(C(F)(F)F)cc2)Cc2ccc(C(F)(F)F)cc2)n1	271	91900	339	634	264	9.3	8.79	210	200	100	2	348	145	–	–
Cl.Cl.O=[N+]([O-])c1ncn(CCCN2CCN(Cc3ccc(C(F)(F)F)cc3)CC2)n1	1380	> 191000	> 140	> 562	> 3	4	8.33	> 10000	–	–	–	58200	340	–	–
Cl.Cl.O=[N+]([O-])c1ncn(CCCCN2CCN(Cc3ccc(C(F)(F)F)cc3)CC2)n1	1200	118000	99	287	3	3.3	8.52	> 10000	–	–	–	44400	412	–	–
Cl.Cl.O=[N+]([O-])c1ncn(CCCN2CCN(c3ccc(C(F)(F)F)cc3)CC2)n1	5330	52800	10	1320	2	33.8	7.85	2300	2630	210	13	25900	40	–	–
O=C(Cn1ccnc1[N+](=O)[O-])NCc1ccccc1 [BENZNIDAZOLE]	–	–	–	–	–	1	–	–	–	–	–	–	–	–	1350
CC1CS(=O)(=O)CCN1/N=C/c1ccc([N+](=O)[O-])o1 (stereo not given) [NIFURTIMOX]	–	–	–	–	–	–	–	–	1710	130	13	–	–	–	–
